What all share (assay type): functional
Assay [1] is described as follows: Antiinflammatory activity in Swiss albino mouse macrophage assessed as inhibition of LPS-induced TNFalpha production at 1 ug/ml treated 30 mins before LPS challenge measured after 24 hrs by ELISA. In a few lines: (§1)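 Peritoneal macrophages from 8-week-old female Swiss albino mice, elicited by i.p. 1% peptone (1 mL) 3 days before harvest and collected by PBS (pH 7.4) lavage, were used at 2 × 10^6 live cells/mL. Cells were kept in RPMI 1640 with 10% heat-inactivated FCS and penicillin/streptomycin at 37 °C, 5% CO2. Adherent cells were kept after 2 h. Compounds were given in DMSO, with a DMSO vehicle control. LPS was 0.5 µg/mL. Cytokines were measured in supernatants by mouse sandwich ELISA kits. n = 4, Student t-test versus vehicle.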

A short description of assay [2]: Antiinflammatory activity in Swiss albino mouse macrophage assessed as inhibition of LPS-induced TNFalpha production at 10 ug/ml treated 30 mins before LPS challenge measured after 24 hrs by ELISA. Summed up:
as §1

Assay [3] can be described thus: Antiinflammatory activity in Swiss albino mouse macrophage assessed as inhibition of LPS-induced IL-6 production at 1 ug/ml treated 30 mins before LPS challenge measured after 24 hrs by ELISA. Summed up:
as §1

A short description of assay [4]: Antiinflammatory activity in Swiss albino mouse macrophage assessed as inhibition of LPS-induced IL-6 production at 10 ug/ml treated 30 mins before LPS challenge measured after 24 hrs by ELISA. In a few lines: as §1
A short description of assay [5]: Antiinflammatory activity in Swiss albino mouse macrophage assessed as inhibition of LPS-induced IL1-beta production at 1 ug/ml treated 30 mins before LPS challenge measured after 24 hrs by ELISA. Summed up:
as §1

Assay [6] can be described thus: Antiinflammatory activity in Swiss albino mouse macrophage assessed as inhibition of LPS-induced IL1-beta production at 10 ug/ml treated 30 mins before LPS challenge measured after 24 hrs by ELISA. Summed up:
as §1

As to `COc1ccc([C@H]2Oc3c(OC)c(Cl)c4ccc(=O)oc4c3O[C@@H]2CO)cc1OC`, the inhibition at 1 µg/mL in assay [1] is 50.2%; in assay [3], 57.5%; in assay [5] it was 59.2%. Also, the values for the inhibition at 10 µg/mL in assay [2], in assay [4] and in assay [6] were 49.6%, 56.2% and 40.1%, respectively.

For the compound `COc1cc([C@H]2Oc3c(OC)c([N+](=O)[O-])c4ccc(=O)oc4c3O[C@@H]2COC(C)=O)ccc1OC(C)=O`, the inhibition at 1 µg/mL in assay [1] turned out to be 70.5%; in assay [3] it was 87.2%; in assay [5], 70.4%. For the same compound, the inhibition at 10 µg/mL in assay [2] was determined as 67.8%; in assay [4] it was 82%; in assay [6], 65.3%.

Regarding `COc1cc([C@H]2Oc3c(OC)c([N+](=O)[O-])c4ccc(=O)oc4c3O[C@@H]2CO)c([N+](=O)[O-])cc1OC`, the inhibition at 1 µg/mL in assay [1] stood at 76.6%; in assay [3], 86.4%; in assay [5], 72%. Also, the inhibition at 10 µg/mL was determined as 78% in assay [2], 80.2% in assay [4] and 70.2% in assay [6].

Take `COc1cc([C@H]2Oc3c(OC)cc4ccc(=O)oc4c3O[C@@H]2COC(C)=O)ccc1O` [DURANTIN A]: the inhibition at 1 µg/mL in assay [1] amounted to 73.3%; in assay [3], 81.9%; in assay [5], 109%. Moreover, the inhibition at 10 µg/mL in assay [2] was 76.2%; in assay [4], 78.3%; in assay [6] it was 74.8%.

Consider `COc1cc([C@H]2Oc3c(OC)c(Br)c4ccc(=O)oc4c3O[C@@H]2COC(C)=O)ccc1O`, for which the inhibition at 1 µg/mL in assay [1] is 54.5%; in assay [3], 60.2%; in assay [5], 55.3%. The results for the inhibition at 10 µg/mL in assay [2], in assay [4] and in assay [6] were 54.2%, 52.5% and 58.8%, respectively.

Consider `COc1ccc([C@H]2Oc3c(OC)c(Br)c4ccc(=O)oc4c3O[C@@H]2CO)cc1OC`, for which the inhibition at 1 µg/mL stood at 44.8% in assay [1], 59.8% in assay [3] and 50.1% in assay [5]. The inhibition at 10 µg/mL came to 42% in assay [2], 60% in assay [4] and 44.7% in assay [6].

For `COc1cc([C@H]2Oc3c(OC)c([N+](=O)[O-])c4ccc(=O)oc4c3O[C@@H]2CO[N+](=O)[O-])c([N+](=O)[O-])cc1OC`, the inhibition at 1 µg/mL in assay [1] turned out to be 64.8%; in assay [3], 81.4%; in assay [5], 59.1%. In addition, the inhibition at 10 µg/mL was 60.6% in assay [2], 79% in assay [4] and 53.3% in assay [6].

For `O=C(O)Cc1ccccc1Nc1c(Cl)cccc1Cl` [DICLOFENAC SODIUM], the inhibition at 1 µg/mL in assay [1] came out at 46.5%; in assay [3], 51.1%; in assay [5], 38.5%.

The values above are taken from ChEMBL document CHEMBL1275299, “Synthesis and anti-inflammatory activity of derivatives of coumarino-lignoid, cleomiscosin A and its methyl ether” (2010).
